From PMC10023369 (ACS chemical biology, 2023)
Read-outs that look alike come from different tables or passages of the source. Where a SMILES comes first, the peptide text is derived from it. The star is where a group is joined. Cbz = O=C(OCc1ccccc1)*

What was measured:
EED = EED (Homo sapiens, UniProt O75530); assay: EED degradation by western blot in DB cells; type: cell-based
Summary of the method: (§1)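 DB cells seeded at 800,000 cells/well and dosed from DMSO stock for 24 hr; dose–response 0.01–3 μM. Cells washed with PBS and lysed in Cytobuster with protease inhibitors and benzonase. Normalized lysate boiled with reducing Laemmli buffer, run on 4–15% gels, blotted to PVDF, detected by fluorescence or ECL. Band densitometry normalized to GAPDH, then to DMSO, gave % degradation; EED quantified from lower ~55 kDa band. DC50 from three-parameter fit; Dmax = % degradation at 3 μM, 24 hr.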

H3K27me3 = H3K27me3 levels by western blot in DB cells; type: cell-based, human; settings: 3 μM for 96 hr
Summary of the method: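 H3K27me3 by western blot: DB cells seeded at 50,000 cells/well and treated with 3 μM test compound or DMSO for 96 hr. PBS-washed cells lysed in Cytobuster with protease inhibitors and benzonase. Samples boiled with reducing Laemmli buffer, separated on 4–15% gels, transferred to PVDF. Densitometry normalized to GAPDH and expressed relative to DMSO.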

[1] = molecular target: biotinylated EED and His-VHL (Homo sapiens, UniProt O75530+P40337); assay: TR-FRET ternary complex formation assay; type: binding; settings: EED-biotin and His-VHL, dose response up to 10 μM
biotinylated EED and His-VHL, sequence (O75530 whole entry, the tested form may be a part): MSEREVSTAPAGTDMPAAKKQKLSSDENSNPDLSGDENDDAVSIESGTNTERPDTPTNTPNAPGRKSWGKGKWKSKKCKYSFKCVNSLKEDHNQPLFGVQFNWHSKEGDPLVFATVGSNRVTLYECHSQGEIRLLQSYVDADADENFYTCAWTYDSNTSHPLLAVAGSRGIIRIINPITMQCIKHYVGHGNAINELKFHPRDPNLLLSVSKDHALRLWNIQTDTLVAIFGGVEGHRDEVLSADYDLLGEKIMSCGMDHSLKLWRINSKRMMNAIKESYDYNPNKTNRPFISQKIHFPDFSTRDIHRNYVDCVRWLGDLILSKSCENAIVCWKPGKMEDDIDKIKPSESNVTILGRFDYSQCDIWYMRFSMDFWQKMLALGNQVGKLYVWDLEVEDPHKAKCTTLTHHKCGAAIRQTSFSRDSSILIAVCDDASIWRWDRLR
biotinylated EED and His-VHL, sequence (P40337 1-154): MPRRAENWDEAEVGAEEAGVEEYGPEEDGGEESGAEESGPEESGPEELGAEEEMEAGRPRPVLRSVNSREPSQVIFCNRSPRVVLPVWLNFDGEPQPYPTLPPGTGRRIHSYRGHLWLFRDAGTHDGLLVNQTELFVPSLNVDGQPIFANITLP
Summary of the method: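 Ternary complex TR-FRET: biotinylated EED (residues 1–441, 160 nM) and His-VHL (residues 1–154, 320 nM) with Eu-streptavidin (2 nM) and ULight anti-6xHis (100 nM). Buffer: 20 mM Tris pH 7.5, 150 mM NaCl, Tween 20, 2 mM DTT, 1% DMSO. 10-point three-fold series from 10 μM; 4 h in dark. Read 665/615 ratio (320 nm excitation), minus no-compound wells. Technical triplicates; two independent experiments, standard error.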

DB cells [2] = assay: DB cell viability; type: cell-based, human; settings: 12 days, top concentrations tested (5 – 10 μM)
Summary of the method: (§2)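 DB cells in RPMI 1640 with 10% FBS (37 °C, 5% CO₂), seeded at 100K cells/mL in 12-well plates. Dosed with 0.01–10 μM or 0.5 μM test compound, or DMSO. Every 3 days, media exchanged, cells split back to seeding density and re-dosed, for up to 12 days. Trypan blue automated counts gave cells/mL and % viability. % proliferation relative to DMSO at each time point; EC50 from four-parameter log(inhibitor) fit.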

SUZ12 = SUZ12 degradation by western blot in DB cells; type: cell-based, human; settings: % degradation at 3 μM after 24 hr
Summary of the method: as §1

[3] = molecular target: PRC2 components EED and EZH2^WT/EZH2^Y641N (Homo sapiens, UniProt O75530+P40337); assay: Degradation of PRC2 components by western blot in DB cells; type: cell-based; settings: for Degradation of EED and EZH2^WT/EZH2^Y641N at 96 hr: DB cells, 3 μM for 96 hr
EZH2^WT/EZH2^Y641N [4] = assay: EZH2 degradation by western blot in DB cells; type: cell-based, human; settings: % degradation at 3 μM after 24 hr
Summary of the method: as §1

Caco-2 = Caco-2 permeability assay; type: in vitro ADME
His-tagged EED = His-tagged EED (Homo sapiens, UniProt O75530); assay: EED binding TR-FRET assay; settings: result in words
His-tagged EED, sequence (O75530 whole entry): as the sequence (O75530 whole entry, the tested form may be a part) above
Summary of the method: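 EED binding by TR-FRET displacement of a biotinylated EED ligand (15 nM). Mix held EED-6xHis (15 nM), ULight anti-6xHis antibody (10 nM) and Eu-W1024 streptavidin (2 nM). Test compounds run as 10-point dose–response, top final concentration 10 μM. IC50 from three biological replicates ± standard deviation.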

DB cells [5] = assay: DB cell proliferation analysis; type: cell-based, human; settings: for Reduction of cell growth compared to DMSO: 0.5 μM, 12 days
Summary of the method: as §2

[6] = tested on: triple negative breast cancer (TNBC) cells; settings: cited from earlier work
tumor growth = settings: once daily intraperitoneal administration, 150 mg/kg; cited from earlier work
[7] = Solubility observed in ternary complex assay; type: physicochemical; settings: above 10 μM in ternary complex assay
EZH2^WT/EZH2^Y641N [8] = settings: read-out: EZH2^WT/EZH2^Y641N DC50; DB cells; cited from earlier work

EED, sequence (O75530 whole entry): as the sequence (O75530 whole entry, the tested form may be a part) above

Cc1ncsc1-c1ccc(CNC(=O)[C@@H]2C[C@@H](O)CN2C(=O)[C@@H](NC(=O)C2CC(NC(=O)c3ccc(-c4cnc(NCc5ccco5)n5cnnc45)cc3)C2)C(C)(C)C)cc1 (stereo partly drawn) [UNC7700]
EED Dmax (EED; % degradation at 3 μM after 24 hr): 84%
DC50 (EED; read-out: EED DC50, 24 hr, dose response 0.01–3 μM, western blot): 111 nM
Decrease in H3K27me3 levels (H3K27me3): 85%
PROTAC concentration at maximum peak height of ternary complex TR-FRET signal [1]: around 1 μM
Ternary complex TR-FRET signal, in words [1]: much weaker compared to UNC6852
Loss in cell viability (DB cells [2]): ~30%
SUZ12 Dmax (SUZ12): 44%
Degradation of EED and EZH2^WT/EZH2^Y641N at 96 hr [3]: complete degradation of EED and EZH2^WT/EZH2^Y641N
EZH2^WT/EZH2^Y641N Dmax (EZH2^WT/EZH2^Y641N [4]): 86%
Caco-2 permeability (Caco-2): below the limit of detection of the assay
Percent recovery in Caco-2 assay (Caco-2; from the donor compartment, cell lysate, and assay well): 79–106%
EED binding (TR-FRET IC50) (His-tagged EED): equally potent binders of EED
Reduction of cell growth compared to DMSO (DB cells [5]): 46%
EC50 (DB cells [5]; read-out: Proliferation EC50 after 9 days, 0.01 – 10 μM, 9 days): 2600 ± 1900 nM
EC50 (DB cells [5]; read-out: Proliferation EC50 after 12 days, 0.01 – 10 μM, 12 days): 790 ± 530 nM

CC(C)C[C@@H](C=O)NC(=O)[C@H](CC(C)C)NC(=O)[C@H](CC(C)C)NC(=O)OCc1ccccc1 [MG132] (Cbz-Leu-Leu-Leu-aldehyde)
Effect of proteasome inhibitor pretreatment on UNC7700 mediated PRC2 degradation ([3]; added prior to UNC7700 cell treatment): blocks PRC2 degradation

Cc1cc(C)c(CNC(=O)c2cc(-c3ccc(N4CCN(CCNC(=O)CC56CC7CC(CC(C7)C5)C6)CC4)nc3)cc3c2cnn3C(C)C)c(=O)[nH]1 [MS1943]
Anti-proliferative effect in TNBC cells [6]: anti-proliferative
Tumor growth in vivo (tumor growth): suppresses tumor growth in vivo

Cc1ncsc1-c1ccc(CNC(=O)[C@@H]2C[C@@H](O)CN2C(=O)[C@@H](NC(=O)CCCNC(=O)c2ccc(-c3cnc(NCc4ccco4)n4cnnc34)cc2)C(C)(C)C)cc1 [UNC6852]
Decrease in H3K27me3 levels, in words (H3K27me3): only a small decrease in H3K27me3 levels
PROTAC concentration at maximum peak height of ternary complex TR-FRET signal [1]: around 1 μM
Ternary complex TR-FRET signal, in words [1]: signs of a bell-shaped curve
Degradation of EED and EZH2^WT/EZH2^Y641N at 96 hr [3]: substantial degradation of EED and EZH2^WT/EZH2^Y641N
Solubility [7]: poor solubility observed above this concentration
DC50 (EZH2^WT/EZH2^Y641N [8]): 670 ± 240 nM
Reduction of cell growth compared to DMSO (DB cells [5]): 8%

CCCc1cc(C)[nH]c(=O)c1CNC(=O)c1cc(-c2ccc(N3CCN(C(C)C)CC3)nc2)cc2c1cnn2C(C)C [UNC1999]
Decrease in H3K27me3 levels (H3K27me3): 76%
Reduction of cell growth compared to DMSO (DB cells [5]): 28%

Cc1ncsc1-c1ccc(CNC(=O)[C@H]2C[C@@H](O)CN2C(=O)[C@@H](NC(=O)CCCNC(=O)c2ccc(-c3cnc(NCc4ccco4)n4cnnc34)cc2)C(C)(C)C)cc1 [UNC7043]
Ternary complex TR-FRET signal, in words [1]: do not show any increase in FRET signal

CS(=O)(=O)c1ccc(-c2cnc(NCc3ccco3)n3cnnc23)cc1 [EED226]
Decrease in H3K27me3 levels (H3K27me3): 63%
Reduction of cell growth compared to DMSO (DB cells [5]): 24%
